From ChEMBL document CHEMBL5724801, “EUbOPEN Chemogenomics Library - Multiplex” (2024)
“And” between values parts separate entries of the source, which are not always exact repeats. Identical values can stand only once.

Test system: HEK-293T
Assay: Multiplex assay against HEK293T
Type: toxicity, cell-based
Details: human
Summary of the method: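 With compound added, live cells were imaged on a CQ1 microscope at 37°C and 5% CO2; staining with Hoechst33342, BioTracker Green Microtubule Cytoskeleton Dye, MitoTracker Red and Annexin V Alexa Fluor 680 had been done at seeding. The CellPathfinder machine-learning gating scheme split cells into Hoechst high-intensity objects or normal cells, normal cells into healthy, pyknosed or fragmented nuclei, and pyknosed cells into mitotic or apoptotic. The tubulin, mitochondrial-mass and membrane-permeability phenotypes are per cents of healthy-nucleus cells.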

[1] = 12 h, 1 µM, compound concentration 1 uM
[2] = 12 h, 10 µM, compound concentration 10 uM
[3] = 24 h, 1 µM, compound concentration 1 uM
[4] = 24 h, 10 µM, compound concentration 10 uM
[5] = 48 h, 1 µM, compound concentration 1 uM
[6] = 48 h, 10 µM, compound concentration 10 uM

In the case of `C[C@@H]1C[C@H]2[C@@H]3CCC4=CC(=O)C=C[C@]4(C)[C@@]3(F)[C@@H](O)C[C@]2(C)[C@@]1(O)C(=O)CO` [DEXAMETHASONE], the “Population Apoptotic (%)” value [1] is reported as 37% and 53%, the “Population Fragmented Nuclei (%)” value [1] is reported as 8% and 7% and the “Population Healthy Nuclei (%)” value [1] is reported as 78% and 80%. For the same compound, the “Population Hoechst High Intensity Objects (%)” value [1] was 2% and 8%, the “Population Membrane Permeable-Phenotype (%)” value [1] was 1% and 0% and the “Population Mitochondria Different-Phenotype (%)” value [1] was 45% and 62%. The “Population Mitotic Cells (%)” value [1] was 62% and 46%, the “Population Normal (%)” value [1] was 97% and 91% and the “Population Pyknosed Nuclei (%)” value [1] was 12%. For the same compound, the “Population Tubulin-Different-Phenotype (%)” value [1] was 24% and 26%, the “Total Cell Count” value [1] was 420 and 372 and the “Population Apoptotic (%)” value [2] was 37% and 44%. For the same compound, the “Population Fragmented Nuclei (%)” value [2] was 7% and 5%, the “Population Healthy Nuclei (%)” value [2] was 79% and 81% and the “Population Hoechst High Intensity Objects (%)” value [2] was 6% and 14%. The “Population Membrane Permeable-Phenotype (%)” value [2] was 0%, the “Population Mitochondria Different-Phenotype (%)” value [2] was 44% and 69% and the “Population Mitotic Cells (%)” value [2] was 62% and 55%. For the same compound, the “Population Normal (%)” value [2] was 93% and 85%, the “Population Pyknosed Nuclei (%)” value [2] was 13% and the “Population Tubulin-Different-Phenotype (%)” value [2] was 33% and 39%. For the same compound, the “Total Cell Count” value [2] was 374 and 436, the “Population Apoptotic (%)” value [3] was 31% and 42% and the “Population Fragmented Nuclei (%)” value [3] was 9% and 12%. For the same compound, the “Population Healthy Nuclei (%)” value [3] was 78% and 79%, the “Population Hoechst High Intensity Objects (%)” value [3] was 4% and 7% and the “Population Membrane Permeable-Phenotype (%)” value [3] was 0%. For the same compound, the “Population Mitochondria Different-Phenotype (%)” value [3] was 30% and 45%, the “Population Mitotic Cells (%)” value [3] was 68% and 57% and the “Population Normal (%)” value [3] was 95% and 92%. The “Population Pyknosed Nuclei (%)” value [3] was 12% and 8%, the “Population Tubulin-Different-Phenotype (%)” value [3] was 17% and the “Total Cell Count” value [3] was 569 and 499. For the same compound, the “Population Apoptotic (%)” value [4] was 36% and 44%, the “Population Fragmented Nuclei (%)” value [4] was 8% and 9% and the “Population Healthy Nuclei (%)” value [4] was 74% and 79%. For the same compound, the “Population Hoechst High Intensity Objects (%)” value [4] was 6% and 15%, the “Population Membrane Permeable-Phenotype (%)” value [4] was 0% and the “Population Mitochondria Different-Phenotype (%)” value [4] was 30% and 43%. For the same compound, the “Population Mitotic Cells (%)” value [4] was 63% and 56%, the “Population Normal (%)” value [4] was 93% and 84% and the “Population Pyknosed Nuclei (%)” value [4] was 16% and 11%. For the same compound, the “Population Tubulin-Different-Phenotype (%)” value [4] was 29% and 22%, the “Total Cell Count” value [4] was 453 and 513 and the “Population Apoptotic (%)” value [5] was 30% and 27%. For the same compound, the “Population Fragmented Nuclei (%)” value [5] was 15%, the “Population Healthy Nuclei (%)” value [5] was 77% and 78% and the “Population Hoechst High Intensity Objects (%)” value [5] was 1% and 3%. The “Population Membrane Permeable-Phenotype (%)” value [5] was 1% and 0%, the “Population Mitochondria Different-Phenotype (%)” value [5] was 18% and 27% and the “Population Mitotic Cells (%)” value [5] was 69% and 72%. The “Population Normal (%)” value [5] was 98% and 96%, the “Population Pyknosed Nuclei (%)” value [5] was 7% and 6% and the “Population Tubulin-Different-Phenotype (%)” value [5] was 12% and 15%. For the same compound, the “Total Cell Count” value [5] was 915 and 685, the “Population Apoptotic (%)” value [6] was 25% and 50% and the “Population Fragmented Nuclei (%)” value [6] was 15% and 16%. The “Population Healthy Nuclei (%)” value [6] was 76%, the “Population Hoechst High Intensity Objects (%)” value [6] was 3% and 6% and the “Population Membrane Permeable-Phenotype (%)” value [6] was 0%. For the same compound, the “Population Mitochondria Different-Phenotype (%)” value [6] was 18% and 28%, the “Population Mitotic Cells (%)” value [6] was 75% and 49% and the “Population Normal (%)” value [6] was 96% and 93%. The “Population Pyknosed Nuclei (%)” value [6] was 7%, the “Population Tubulin-Different-Phenotype (%)” value [6] was 14% and 19% and the “Total Cell Count” value [6] was 760 and 756.

In the case of `Cl.NCCc1ccc(O)c(O)c1` [DOPAMINE HYDROCHLORIDE], the “Population Apoptotic (%)” value [1] is reported as 31% and 54%, the “Population Fragmented Nuclei (%)” value [1] is reported as 6% and 7% and the “Population Healthy Nuclei (%)” value [1] is reported as 77% and 78%. For the same compound, the “Population Hoechst High Intensity Objects (%)” value [1] was 10% and 6%, the “Population Membrane Permeable-Phenotype (%)” value [1] was 0% and the “Population Mitochondria Different-Phenotype (%)” value [1] was 54% and 58%. The “Population Mitotic Cells (%)” value [1] was 68% and 46%, the “Population Normal (%)” value [1] was 89% and 93% and the “Population Pyknosed Nuclei (%)” value [1] was 16% and 14%. For the same compound, the “Population Tubulin-Different-Phenotype (%)” value [1] was 36% and 18%, the “Total Cell Count” value [1] was 324 and 372 and the “Population Apoptotic (%)” value [2] was 46% and 37%. The “Population Fragmented Nuclei (%)” value [2] was 5%, the “Population Healthy Nuclei (%)” value [2] was 77% and 83% and the “Population Hoechst High Intensity Objects (%)” value [2] was 6% and 5%. The “Population Membrane Permeable-Phenotype (%)” value [2] was 0%, the “Population Mitochondria Different-Phenotype (%)” value [2] was 57% and 51% and the “Population Mitotic Cells (%)” value [2] was 53% and 62%. For the same compound, the “Population Normal (%)” value [2] was 93% and 94%, the “Population Pyknosed Nuclei (%)” value [2] was 17% and 11% and the “Population Tubulin-Different-Phenotype (%)” value [2] was 43% and 23%. For the same compound, the “Total Cell Count” value [2] was 344 and 413, the “Population Apoptotic (%)” value [3] was 44% and 20% and the “Population Fragmented Nuclei (%)” value [3] was 9% and 8%. For the same compound, the “Population Healthy Nuclei (%)” value [3] was 76% and 85%, the “Population Hoechst High Intensity Objects (%)” value [3] was 4% and 5% and the “Population Membrane Permeable-Phenotype (%)” value [3] was 1% and 0%. For the same compound, the “Population Mitochondria Different-Phenotype (%)” value [3] was 40% and 46%, the “Population Mitotic Cells (%)” value [3] was 55% and 79% and the “Population Normal (%)” value [3] was 95% and 94%. For the same compound, the “Population Pyknosed Nuclei (%)” value [3] was 13% and 5%, the “Population Tubulin-Different-Phenotype (%)” value [3] was 19% and 11% and the “Total Cell Count” value [3] was 451 and 478. The “Population Apoptotic (%)” value [4] was 39% and 38%, the “Population Fragmented Nuclei (%)” value [4] was 7% and 9% and the “Population Healthy Nuclei (%)” value [4] was 79% and 83%. The “Population Hoechst High Intensity Objects (%)” value [4] was 5%, the “Population Membrane Permeable-Phenotype (%)” value [4] was 0% and the “Population Mitochondria Different-Phenotype (%)” value [4] was 36% and 40%. For the same compound, the “Population Mitotic Cells (%)” value [4] was 60% and 61%, the “Population Normal (%)” value [4] was 94% and the “Population Pyknosed Nuclei (%)” value [4] was 12% and 7%. The “Population Tubulin-Different-Phenotype (%)” value [4] was 23% and 15%, the “Total Cell Count” value [4] was 393 and 533 and the “Population Apoptotic (%)” value [5] was 19% and 23%. For the same compound, the “Population Fragmented Nuclei (%)” value [5] was 14% and 10%, the “Population Healthy Nuclei (%)” value [5] was 78% and 81% and the “Population Hoechst High Intensity Objects (%)” value [5] was 4%. The “Population Membrane Permeable-Phenotype (%)” value [5] was 1% and 0%, the “Population Mitochondria Different-Phenotype (%)” value [5] was 23% and 20% and the “Population Mitotic Cells (%)” value [5] was 80% and 76%. For the same compound, the “Population Normal (%)” value [5] was 95%, the “Population Pyknosed Nuclei (%)” value [5] was 7% and the “Population Tubulin-Different-Phenotype (%)” value [5] was 14% and 7%. For the same compound, the “Total Cell Count” value [5] was 785 and 638, the “Population Apoptotic (%)” value [6] was 30% and 17% and the “Population Fragmented Nuclei (%)” value [6] was 14% and 12%. For the same compound, the “Population Healthy Nuclei (%)” value [6] was 79% and 83%, the “Population Hoechst High Intensity Objects (%)” value [6] was 3% and 1% and the “Population Membrane Permeable-Phenotype (%)” value [6] was 0%. For the same compound, the “Population Mitochondria Different-Phenotype (%)” value [6] was 24% and 17%, the “Population Mitotic Cells (%)” value [6] was 70% and 82% and the “Population Normal (%)” value [6] was 96% and 98%. The “Population Pyknosed Nuclei (%)” value [6] was 6% and 4%, the “Population Tubulin-Different-Phenotype (%)” value [6] was 13% and 7% and the “Total Cell Count” value [6] was 660 and 859.

`CNC[C@H](O)c1ccc(O)c(O)c1` [EPINEPHRINE] was tested, and the “Population Apoptotic (%)” value [1] was 20% and 56%, the “Population Fragmented Nuclei (%)” value [1] was 6% and the “Population Healthy Nuclei (%)” value [1] was 81%. The “Population Hoechst High Intensity Objects (%)” value [1] was 7% and 6%, the “Population Membrane Permeable-Phenotype (%)” value [1] was 0% and the “Population Mitochondria Different-Phenotype (%)” value [1] was 31% and 65%. The “Population Mitotic Cells (%)” value [1] was 80% and 43%, the “Population Normal (%)” value [1] was 92% and 93% and the “Population Pyknosed Nuclei (%)” value [1] was 11%. For the same compound, the “Population Tubulin-Different-Phenotype (%)” value [1] was 26% and 27%, the “Population Apoptotic (%)” value [2] was 55% and 56% and the “Population Fragmented Nuclei (%)” value [2] was 12% and 11%. The “Population Healthy Nuclei (%)” value [2] was 75% and 61%, the “Population Membrane Permeable-Phenotype (%)” value [2] was 1% and 0% and the “Population Mitochondria Different-Phenotype (%)” value [2] was 65% and 62%. For the same compound, the “Population Mitotic Cells (%)” value [2] was 44% and 43%, the “Population Normal (%)” value [2] was 90% and 59% and the “Population Pyknosed Nuclei (%)” value [2] was 11% and 26%. The “Population Tubulin-Different-Phenotype (%)” value [2] was 39% and 25%, the “Population Apoptotic (%)” value [3] was 19% and 36% and the “Population Fragmented Nuclei (%)” value [3] was 9%. The “Population Healthy Nuclei (%)” value [3] was 80%, the “Population Hoechst High Intensity Objects (%)” value [3] was 5% and 7% and the “Population Membrane Permeable-Phenotype (%)” value [3] was 0% and 1%. The “Population Mitochondria Different-Phenotype (%)” value [3] was 25% and 41%, the “Population Mitotic Cells (%)” value [3] was 80% and 63% and the “Population Normal (%)” value [3] was 94% and 92%. The “Population Pyknosed Nuclei (%)” value [3] was 9% and 10%, the “Population Tubulin-Different-Phenotype (%)” value [3] was 21% and 18% and the “Population Apoptotic (%)” value [4] was 50% and 80%. For the same compound, the “Population Fragmented Nuclei (%)” value [4] was 13% and 11%, the “Population Healthy Nuclei (%)” value [4] was 75% and 71% and the “Population Membrane Permeable-Phenotype (%)” value [4] was 0%. For the same compound, the “Population Mitochondria Different-Phenotype (%)” value [4] was 50% and 43%, the “Population Mitotic Cells (%)” value [4] was 50% and 19% and the “Population Normal (%)” value [4] was 91% and 60%. For the same compound, the “Population Pyknosed Nuclei (%)” value [4] was 11% and 17%, the “Population Tubulin-Different-Phenotype (%)” value [4] was 36% and 25% and the “Population Apoptotic (%)” value [5] was 16% and 35%. For the same compound, the “Population Fragmented Nuclei (%)” value [5] was 11% and 12%, the “Population Healthy Nuclei (%)” value [5] was 81% and 78% and the “Population Hoechst High Intensity Objects (%)” value [5] was 3%. For the same compound, the “Population Membrane Permeable-Phenotype (%)” value [5] was 1%, the “Population Mitochondria Different-Phenotype (%)” value [5] was 13% and 24% and the “Population Mitotic Cells (%)” value [5] was 83% and 64%. The “Population Normal (%)” value [5] was 96%, the “Population Pyknosed Nuclei (%)” value [5] was 7% and 8% and the “Population Tubulin-Different-Phenotype (%)” value [5] was 9% and 15%. The “Population Apoptotic (%)” value [6] was 33% and 69%, the “Population Fragmented Nuclei (%)” value [6] was 21% and 17% and the “Population Healthy Nuclei (%)” value [6] was 72% and 67%. For the same compound, the “Population Membrane Permeable-Phenotype (%)” value [6] was 0%, the “Population Mitochondria Different-Phenotype (%)” value [6] was 25% and 34% and the “Population Mitotic Cells (%)” value [6] was 66% and 30%. The “Population Normal (%)” value [6] was 96% and 78%, the “Population Pyknosed Nuclei (%)” value [6] was 5% and 14% and the “Population Tubulin-Different-Phenotype (%)” value [6] was 11% and 13%.
